Here are results for ten compounds from ChEMBL document CHEMBL2021854, “2-Aminopyrimidine based 4-aminoquinoline anti-plasmodial agents. Synthesis, biological activity, structure-activity relationship and mode of action studies” (Eur J Med Chem, 2012).

Some results are limits rather than exact numbers.

This test has as its system Vaccinia virus. The experiment in a line: Antiviral activity against Vaccinia virus infected in HEL cells assessed as inhibition of virus-induced cytopathogenicity after 4 days. Type of test: functional, organism-based. Particulars: Orthopoxvirus vaccinia, 96 h. The method in brief:
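Confluent HEL or HeLa monolayers infected with 100 CCID50 of virus in the presence of varying compound concentrations.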

As usually defined, the EC50 is the concentration that produces a half-maximal response.

`CCOC(=O)c1c(C)nc(NCCNc2ccnc3cc(Cl)ccc23)nc1-c1ccccc1`: the EC50 is more than 4 µM.

Regarding `CCOC(=O)c1c(C)nc(NCCCNc2ccnc3cc(Cl)ccc23)nc1-c1ccccc1`, the EC50 was more than 100 µM.

As for `CCOC(=O)c1c(C)nc(NCCCCNc2ccnc3cc(Cl)ccc23)nc1-c1ccccc1`, the EC50 is more than 100 µM.

With `CCOC(=O)c1c(C)nc(NCCCNc2ccnc3cc(Cl)ccc23)nc1C`, the EC50 was more than 100 µM.

Consider `CCOC(=O)c1c(C)nc(NCCCCNc2ccnc3cc(Cl)ccc23)nc1C`, for which the EC50 was more than 100 µM.

For `Cc1nc(NCCCNc2ccnc3cc(Cl)ccc23)nc(-c2cccc([N+](=O)[O-])c2)c1C(=O)OC(C)C`, the EC50 is more than 4 µM.

With `Cc1nc(NCCNc2ccnc3cc(Cl)ccc23)nc(-c2ccccc2[N+](=O)[O-])c1C(=O)OC(C)C`, the EC50 was more than 20 µM.

Consider `Cc1nc(NCCCCNc2ccnc3cc(Cl)ccc23)nc(-c2ccccc2[N+](=O)[O-])c1C(=O)OC(C)C`, for which the EC50 is more than 4 µM.

Regarding `Nc1nc2c(ncn2COCCO)c(=O)[nH]1` [ACYCLOVIR], the EC50 is more than 250 µM.

For the compound `Nc1nc(O)c2ncn(COC(CO)CO)c2n1` [GANCICLOVIR], the EC50 is more than 100 µM.
